Among the data in ChEMBL document CHEMBL1122887, “Structure-activity studies on the N-terminal region of growth hormone releasing factor” (1985) are Activity values, retold here.

Assay type in all cases: functional
Experiment [1] has as its system Rattus norvegicus. As to the kind of experiment: Percent growth hormone releasing activity in anesthetized rat relative to hpGRF (1-29)NH2. An outline of the steps:
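In pentobarbital-anesthetized male Charles River rats (6–9/group), two subcutaneous analogue doses and GRF(1-29)NH₂ reference doses were given. Plasma GH was measured by radioimmunoassay in jugular blood taken 15 min post-injection. Relative potency with 95% confidence limits came from a four-point assay design by Pugsley's method. Not active means no activity at the doses tested.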

In experiment [2] the test system is Rattus norvegicus. As to the kind of experiment: Effect on plasma growth hormone in anesthetized rat at a dose of 0.4 ug/100 g of body weight. A digest of the protocol: (§1)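 Male Charles River rats (175–350 g) anesthetized with sodium pentobarbital (6 mg/100 g body wt); 30 min later, 6–9 per group received a single subcutaneous 0.5-mL injection of saline, GRF(1-29)NH₂ reference, or one of two analogue doses. Jugular vein blood was drawn 15 min post-injection, and plasma GH was measured by radioimmunoassay, reported as ng/mL ± SE.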

For experiment [3], the system named is Rattus norvegicus. As to the kind of experiment: Effect on plasma growth hormone in anesthetized rat at a dose of 1 ug/100 g of body weight. A digest of the protocol: as §1

Turning to `CC[C@H](C)[C@H](NC(=O)[C@H](C)NC(=O)[C@H](CC(=O)O)NC(=O)[C@@H](C)NC(=O)[C@H](Cc1ccc(O)cc1)NC(C)=O)C(=O)N[C@@H](Cc1ccccc1)C(=O)N[C@H](C(=O)N[C@@H](CC(N)=O)C(=O)N[C@@H](CO)C(=O)N[C@@H](Cc1ccc(O)cc1)C(=O)N[C@@H](CCCN=C(N)N)C(=O)N[C@@H](CCCCN)C(=O)N[C@H](C(=O)N[C@@H](CC(C)C)C(=O)NCC(=O)N[C@@H](CCC(N)=O)C(=O)N[C@@H](CC(C)C)C(=O)N[C@@H](CO)C(=O)N[C@@H](C)C(=O)N[C@@H](CCCN=C(N)N)C(=O)N[C@@H](CCCCN)C(=O)N[C@@H](CC(C)C)C(=O)N[C@@H](CC(C)C)C(=O)N[C@@H](CCC(N)=O)C(=O)N[C@@H](CC(=O)O)C(=O)N[C@H](C(=O)N[C@@H](CCSC)C(=O)N[C@@H](CO)C(=O)N[C@@H](CCCN=C(N)N)C(N)=O)[C@@H](C)CC)C(C)C)[C@@H](C)O`, the Activity was 2558% in the experiment with Rattus norvegicus [1], 1300 ng/mL in the experiment on Rattus norvegicus [2] and 2496 ng/mL in the experiment on Rattus norvegicus [3].
